Laboratory results from ChEMBL document CHEMBL3046679, “Design, synthesis, and biological activities of arylmethylamine substituted chlorotriazine and methylthiotriazine compounds” (J Agric Food Chem, 2011).
Calls of active or inactive are those of the source.

Tests used:
Phytophthora infestans [1] = experiment: Fungicidal activity against Phytophthora infestans assessed as inhibition of disease development in compound treated leaf pieces at 20 ppm relative to untreated control (tomato-preventative); format: functional
In short: (§1)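 Preventative leaf-piece test on host tissue (tomato, vine, wheat or barley). Formulated compound applied at 200, 60 and 20 ppm before spore inoculation. Disease scored 3–9 days after inoculation, depending on the pathogen, as percent inhibition of disease development versus untreated controls. Values are the mean across replicates.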

Alternaria solani [2] = experiment: Fungicidal activity against Alternaria solani assessed as inhibition of disease development in compound treated leaf pieces at 200 ppm relative to untreated control (tomato-preventative); format: functional; in short: as §1
Lolium perenne = experiment: Herbicidal activity against Lolium perenne (perennial ryegrass) assessed as growth inhibition at 1 kg/ha postemergence treatment by glasshouse test; format: functional; conditions: post-emergence, read-out: GI
In short: (§2)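 Glasshouse screen with pre- or postemergence application at 1.0 kg/ha. Result given as percent inhibition of plant growth; norflurazon and glyphosate used as controls.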

Pythium dissimile = experiment: Fungicidal activity against Pythium dissimile assessed as inhibition of mycelia growth at 2 ppm; format: functional, organism-based
In short: (§3)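 Mycelial growth test in 96-well plates: compound incorporated into artificial growth medium at 2 ppm, two replicates per rate. Each well scored 99 for complete, 55 for partial or 0 for no inhibition. Values are the mean across replicates; azoxystrobin and prochloraz used as positive controls.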

Poa annua = experiment: Herbicidal activity against Poa annua assessed as growth inhibition at 32 ppm by 96-well plate test; format: functional; conditions: read-out: GI
In short: (§4)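 96-well plate herbicide screen: Arabidopsis thaliana at 10 ppm and Poa annua at 32 ppm, two replicates. Plates incubated seven days in a controlled-environment cabinet. Each replicate scored 0 (no visible effect) or 99 (herbicidal effect); values are the mean of the two. Atrazine used as reference.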

Brassica napus [3] = experiment: Herbicidal activity against Brassica napus (oilseed rape) at 1.5 kg/ha preemergence treatment measured after 10 days by glasshouse test; format: functional; conditions: pre-emergence, 240 h
In short: (§5)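 Glasshouse pre/postemergence test, each treatment in triplicate. Above-ground fresh weight measured 10 days after treatment. Result expressed as percent inhibition versus control, from 0 (no control) to 100 (complete control); glyphosate used as positive control.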

Arabidopsis thaliana = experiment: Herbicidal activity against Arabidopsis thaliana assessed as growth inhibition at 10 ppm by 96-well plate test; format: functional; conditions: read-out: GI; in short: as §4
Echinochloa crus-galli [4] = experiment: Herbicidal activity against Echinochloa crus-galli (barnyard grass) at 1.5 kg/ha preemergence treatment measured after 10 days by glasshouse test; format: functional; conditions: pre-emergence, 240 h; in short: as §5
Amaranthus retroflexus = experiment: Herbicidal activity against Amaranthus retroflexus assessed as growth inhibition at 1 kg/ha postemergence treatment by glasshouse test; format: functional; conditions: post-emergence, read-out: GI; in short: as §2
Brassica napus [5] = experiment: Herbicidal activity against Brassica napus (oilseed rape) at 1.5 kg/ha postemergence treatment measured after 10 days by glasshouse test; format: functional; conditions: post-emergence, 240 h; in short: as §5
Puccinia triticina [6] = experiment: Fungicidal activity against Puccinia triticina assessed as inhibition of disease development in compound treated leaf pieces at 60 ppm relative to untreated control (wheat-curative); format: functional
In short: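 Curative wheat leaf-piece test against Puccinia triticina. Leaf pieces inoculated with spores first, then treated with formulated compound at 200, 60 or 20 ppm. Disease scored 3–9 days after inoculation as percent inhibition versus untreated controls. Values are the mean across replicates.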

Alternaria solani [7] = experiment: Fungicidal activity against Alternaria solani assessed as inhibition of mycelia growth at 2 ppm; format: functional, organism-based; in short: as §3
Pyrenophora teres [8] = experiment: Fungicidal activity against Pyrenophora teres assessed as inhibition of disease development in compound treated leaf pieces at 20 ppm relative to untreated control (barley-preventative); format: functional; in short: as §1
Pyrenophora teres [9] = experiment: Fungicidal activity against Pyrenophora teres assessed as inhibition of disease development in compound treated leaf pieces at 60 ppm relative to untreated control (barley-preventative); format: functional; in short: as §1
Parastagonospora nodorum [10] = experiment: Fungicidal activity against Phaeosphaeria nodorum assessed as inhibition of disease development in compound treated leaf pieces at 60 ppm relative to untreated control (wheat preventative); format: functional; in short: as §1
Stellaria media = experiment: Herbicidal activity against Stellaria media assessed as growth inhibition at 1 kg/ha preemergence treatment by glasshouse test; format: functional; conditions: pre-emergence, read-out: GI; in short: as §2
Zymoseptoria tritici = experiment: Fungicidal activity against Zymoseptoria tritici assessed as inhibition of mycelia growth at 100 ppm; format: functional, organism-based
Alternaria solani [11] = experiment: Fungicidal activity against Alternaria solani assessed as inhibition of disease development in compound treated leaf pieces at 60 ppm relative to untreated control (tomato-preventative); format: functional; in short: as §1
Parastagonospora nodorum [12] = experiment: Fungicidal activity against Phaeosphaeria nodorum assessed as inhibition of disease development in compound treated leaf pieces at 20 ppm relative to untreated control (wheat preventative); format: functional; in short: as §1
Phytophthora infestans [13] = experiment: Fungicidal activity against Phytophthora infestans assessed as inhibition of disease development in compound treated leaf pieces at 60 ppm relative to untreated control (tomato-preventative); format: functional; in short: as §1
Parastagonospora nodorum [14] = experiment: Fungicidal activity against Phaeosphaeria nodorum assessed as inhibition of disease development in compound treated leaf pieces at 200 ppm relative to untreated control (wheat preventative); format: functional
In short: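 Wheat leaf pieces treated with formulated compound (200, 60 and 20 ppm) before inoculation with pathogen spores. Disease development assessed 3–9 days after inoculation, depending on the assay. Scored as percent inhibition relative to untreated controls; value is the mean across replicates.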

Echinochloa crus-galli [15] = experiment: Herbicidal activity against Echinochloa crus-galli (barnyard grass) at 1.5 kg/ha postemergence treatment measured after 10 days by glasshouse test; format: functional; conditions: post-emergence, 240 h; in short: as §5
Alternaria solani [16] = experiment: Fungicidal activity against Alternaria solani assessed as inhibition of disease development in compound treated leaf pieces at 20 ppm relative to untreated control (tomato-preventative); format: functional; in short: as §1
Puccinia triticina [17] = experiment: Fungicidal activity against Puccinia triticina assessed as inhibition of disease development in compound treated leaf pieces at 200 ppm relative to untreated control (wheat-preventative); format: functional; in short: as §1
Uromyces viciae-fabae = experiment: Fungicidal activity against Uromyces viciae-fabae assessed as inhibition of mycelia growth at 100 ppm; format: functional, organism-based
In short: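 Leaf-piece assay on bean at 100 ppm, with compound applied before spore inoculation and two replicates. Each well scored 99 for complete inhibition, 55 for partial and 0 for none; value is the mean score across replicates.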

Digitaria sanguinalis = experiment: Herbicidal activity against Digitaria sanguinalis (hairy crabgrass) assessed as growth inhibition at 1 kg/ha preemergence treatment by glasshouse test; format: functional; conditions: pre-emergence, read-out: GI; in short: as §2
Plasmopara viticola = experiment: Fungicidal activity against Plasmopara viticola assessed as inhibition of disease development in compound treated leaf pieces at 20 ppm relative to untreated control (grapevine-preventative); format: functional; in short: as §1
Phytophthora infestans [18] = experiment: Fungicidal activity against Phytophthora infestans assessed as inhibition of mycelia growth at 200 ppm; format: functional, organism-based
Botrytis cinerea = experiment: Fungicidal activity against Botryotinia fuckeliana assessed as inhibition of mycelia growth at 2 ppm; format: functional, organism-based; in short: as §3
Puccinia triticina [19] = experiment: Fungicidal activity against Puccinia triticina assessed as inhibition of disease development in compound treated leaf pieces at 20 ppm relative to untreated control (wheat-preventative); format: functional; in short: as §1
Phytophthora infestans [20] = experiment: Fungicidal activity against Phytophthora infestans assessed as inhibition of disease development in compound treated leaf pieces at 200 ppm relative to untreated control (tomato-preventative); format: functional; in short: as §1
Heliothis virescens = experiment: Insecticidal activity against Lepidoptera Heliothis virescens (tobacco budworm) assessed as mortality at 1000 ppm by leaf-disk assay; format: functional, organism-based
In short: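 Leaf-disk assay at 1000 ppm, three replicates. Plates kept 5–9 days in controlled-environment cabinets. Mortality judged against untreated wells: 99 for significant mortality, 0 otherwise. Values are the mean of three; thiamethoxam and indoxacarb used as positive controls.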

Puccinia triticina [21] = experiment: Fungicidal activity against Puccinia triticina assessed as inhibition of disease development in compound treated leaf pieces at 60 ppm relative to untreated control (wheat-preventative); format: functional; in short: as §1

CC(C)Nc1nc(Cl)nc(NCc2ccc(F)cc2)n1
active: inhibition (Zymoseptoria tritici) | inhibition (Uromyces viciae-fabae) | inhibition (Botrytis cinerea)
0%: inhibition at 20 ppm (Phytophthora infestans [1]) | inhibition at 200 ppm (Alternaria solani [2]) | inhibition of growth at 32 ppm (Poa annua) | inhibition at 20 ppm (Pyrenophora teres [8]) | inhibition at 60 ppm (Pyrenophora teres [9]) | inhibition at 60 ppm (Alternaria solani [11]) | inhibition at 20 ppm (Parastagonospora nodorum [12]) | inhibition at 60 ppm (Phytophthora infestans [13]) | inhibition at 20 ppm (Alternaria solani [16]) | inhibition at 20 ppm (Plasmopara viticola) | inhibition at 20 ppm (Puccinia triticina [19]) | inhibition at 200 ppm (Phytophthora infestans [20])
2.1%: inhibition at 1500 g/ha (Echinochloa crus-galli [4])
90%: inhibition of growth at 1000 g/ha (Stellaria media)
20%: inhibition at 60 ppm (Parastagonospora nodorum [10]) | inhibition at 60 ppm (Puccinia triticina [21])
inactive: inhibition (Pythium dissimile) | inhibition (Alternaria solani [7]) | inhibition (Phytophthora infestans [18]) | mortality (Heliothis virescens)
70%: inhibition at 200 ppm (Parastagonospora nodorum [14]) | inhibition of growth at 1000 g/ha (Digitaria sanguinalis)
50%: inhibition of growth at 1000 g/ha (Lolium perenne)
75.7%: inhibition at 1500 g/ha (Echinochloa crus-galli [15])
99%: inhibition of growth at 10 ppm (Arabidopsis thaliana)
100%: inhibition at 1500 g/ha (Brassica napus [3]) | inhibition of growth at 1000 g/ha (Amaranthus retroflexus) | inhibition at 1500 g/ha (Brassica napus [5]) | inhibition at 60 ppm (Puccinia triticina [6]) | inhibition at 200 ppm (Puccinia triticina [17])
